Kir21 inh – blocks the mouse Kir2.1 inward-rectifier potassium channel; P35561; HEK293-Kir2.1, FluxOR thallium flux fluorescence; stronger effect = lower value; B-score at 10 µM; 0.85% of 310,000 active; AID 1672;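 active = fluorescence ratio B-score at or below minus 3 SD of library scores, with starting-brightness B-score within 2 SD, cut at about -4.2 in these data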;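 also: channel flux triggered by added potassium and thallium sulfate stimulus; B-score of peak minus minimum fluorescence over baseline after thallium stimulus; more negative B-score means stronger Kir2.1 block with less thallium influx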
Target sequence (P35561 whole entry, looked up): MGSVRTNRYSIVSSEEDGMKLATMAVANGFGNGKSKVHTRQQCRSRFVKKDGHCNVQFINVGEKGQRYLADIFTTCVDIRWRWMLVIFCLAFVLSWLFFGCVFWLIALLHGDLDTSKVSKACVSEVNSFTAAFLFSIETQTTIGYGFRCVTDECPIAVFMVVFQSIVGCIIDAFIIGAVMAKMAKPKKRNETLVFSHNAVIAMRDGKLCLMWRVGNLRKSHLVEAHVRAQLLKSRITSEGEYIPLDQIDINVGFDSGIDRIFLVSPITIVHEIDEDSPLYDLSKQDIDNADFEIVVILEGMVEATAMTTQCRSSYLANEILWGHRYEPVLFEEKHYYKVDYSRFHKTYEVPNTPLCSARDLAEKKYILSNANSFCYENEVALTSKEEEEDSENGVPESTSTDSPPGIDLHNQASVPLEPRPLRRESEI
KCNK3 inh – human KCNK3 channel inhibition, primary screen; CHO-KCNK3 thallium flux, FluxOR fluorescence; stronger effect = lower value; B-score at 10 µM; 0.84% of 340,000 active; AID 602410;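 active = B-score under library mean minus 4 SD, starting fluorescence ratio at most library mean plus 5 SD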;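 also: more negative B-score means stronger inhibition of thallium flux through KCNK3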
KCNQ1 block – human KCNQ1 channel inhibition; P51787; CHO-K1 KCNQ1, FluxOR thallium flux fluorescence; stronger effect = higher value; B-score at 10 µM; 1.3% of 310,000 active;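 active = compounds whose thallium flux B-score, printed positive for inhibition, exceeds three library SD while starting fluorescence stays within three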;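 also: channel opened by potassium depolarization with thallium stimulus after 20 min compound exposure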
KCNK9 block – inhibitors of human KCNK9 two-pore domain potassium channel. Q9NPC2. HEK293 KCNK9, FluxOR thallium flux fluorescence; stronger effect = lower value. B-score at 10 µM. 1.2% of 310,000 active;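 active = ratio B-score over 3 SD below the library mean, with starting fluorescence within 5 SD of its mean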;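 also: negative B-score means less thallium flux so channel inhibition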
KCNQ1 act – human KCNQ1 channel potentiation or activation | P51787 | CHO-K1 KCNQ1, thallium flux FluxOR fluorescence; stronger effect = higher value | B-score at 10 µM | 0.35% of 310,000 active | AID 2648;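 active = fluorescence ratio B-score, a plate-corrected score, at least three library SD, with initial intensity B-score within 5 SD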
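Test system: CHO-K1 cells stably expressing KCNQ1 / Medium: assay buffer / Also added: depolarizing K+/Tl+ stimulus, K2SO4 and Tl2SO4 each 12.5 mM in 5x stock / Incubation: 90 min dye loading and 20 min compound exposure, both at room temperature / Signal: thallium influx via FluxOR fluorescence, kinetic imaging / Evaluation: B score of baseline-normalized fluorescence ratio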
hERG rescue – hERG (human) protection from proarrhythmic block | activation (rescue from dofetilide block), less the hit threshold, % at 10 µM | 0.51% of 310,000 active | CHO-hERG, FluxOR thallium flux, dofetilide IC70 present | AID 1511;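 active = activation above the mean of controls blocked by dofetilide plus 5 SD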;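 also: thallium influx through hERG after potassium depolarization seen as dye fluorescence rise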
A number is an active result; i = inactive; nt = not tested or not shown. The list is not random: actives were taken first. Their share in the collection is about 3.7%.

SMILES	Kir21 inh	KCNK3 inh	KCNQ1 block	KCNK9 block	KCNQ1 act	hERG rescue
O=C(COC(=O)c1ccc(F)c(S(=O)(=O)N2CCOCC2)c1)NCCc1ccc(F)cc1	nt	i	nt	nt	nt	nt
CC(C)(C)c1ccccc1NC(=O)c1c(O)c2cccc3c2n(c1=O)CC3	i	nt	7	i	i	i
CCCCN(c1ccccc1)S(=O)(=O)N(C)C	-5.13	i	i	i	i	i
CCc1ccc(C2C(C(=O)O)c3ccccc3C(=O)N2C)cc1 (stereo unspecified)	i	i	i	i	i	i
CCOC(=O)c1sc(NC(=O)CSc2nnc(C)s2)c(C(=O)OCC)c1C	i	i	i	-6.8	i	i
CCn1c(CSc2nnc(-c3ccoc3C)n2C)nc2cc(S(=O)(=O)N(C)C)ccc21	i	i	i	i	i	32
COc1ccccc1C(=O)ON=C1c2ccccc2-c2ccccc21	i	i	i	-8.1	i	i
Cc1ccccc1OCC(=O)Nc1ccccc1N1CCOCC1	-7.86	i	i	i	i	i
N=C1/C(=C/c2ccc(-c3cccc(C(=O)O)c3)o2)C(=O)N=C2SC=C(c3ccccc3)N12	i	i	7	i	i	i
Cc1ccc(Nc2cc(C)nc3ccc(C)cc23)cc1	-6.7	i	i	i	i	i
COC(=O)Cc1ccc(NC(=S)NCc2ccccc2OC)cc1	i	i	i	i	i	i
COc1cccc2cc(-c3cn4ccc(C)cc4n3)c(=O)oc12	i	i	i	i	i	i
N#CC1=C(N)N(c2ccccc2)C(c2ccco2)C1(C#N)C#N (stereo unspecified)	i	i	i	i	i	i
COc1ccccc1C(=O)COC(=O)CSC(C)C(=O)Nc1cc(C)on1 (stereo unspecified)	i	i	i	i	i	i
N=C1/C(=C\c2ccc(-c3cc(Cl)cc(Cl)c3)o2)C(=O)N=C2SC=C(c3ccccc3)N12	i	i	i	i	i	i
COc1cccc(CC(=O)Nc2nc3ccccc3[nH]2)c1	i	i	i	i	i	4.9
O=C(NC(=S)Nc1cnc2ccccc2c1)c1ccccc1	i	i	i	i	i	i
Cc1c(Cl)cccc1NC(=S)N1CCCN(Cc2ccccc2F)C1	i	i	i	i	i	i
CN(Cc1ccccc1)C(=S)NC(=O)c1cccs1	i	i	i	i	39	i
O=C(c1ccccc1SCc1ccccc1)N1CCCCCC1	-4.5	i	i	i	i	i
CCN(C(=O)c1ccccc1)c1ccc([N+](=O)[O-])cc1	i	i	i	i	i	i
Cc1ccc(C(=O)C(C)OC(=O)Cc2n[nH]c(=O)c3ccccc23)cc1 (stereo unspecified)	i	i	i	i	i	i
OC(CNCc1ccccc1)Cn1ccc2ccccc21 (stereo unspecified)	-5.2	i	i	i	i	i
CC(=O)Nc1ccc(S(=O)(=O)NCCC(=O)N2CCc3ccccc32)cc1	i	i	i	i	i	i
CCOc1ccc(NC(=O)COC(=O)c2ccc3c(c2)OCCO3)cc1	nt	i	nt	nt	nt	nt
SMILES	Kir21 inh	KCNK3 inh	KCNQ1 block	KCNK9 block	KCNQ1 act	hERG rescue
COC1OC(O)C(NC(=O)C(F)(F)F)CC1O (stereo unspecified)	nt	i	nt	nt	nt	nt
Cc1cccc(NC(=S)N/N=C2\CC(C)(C)Oc3ccc(O)cc32)c1	i	i	i	i	i	6.5
O=[N+]([O-])c1ccccc1OCC(O)CN1CCN(CC(O)COc2ccccc2[N+](=O)[O-])CC1 (stereo unspecified)	i	i	11	i	i	i
N#Cc1ccc(Oc2ccc(C#N)c(C#N)c2)cc1C#N	nt	i	nt	nt	nt	nt
Cc1nc2scc(-c3ccccc3)c2c(=O)n1N=C1C=CC(=O)C=C1	-6.8	nt	i	i	i	i
Cc1ccc(NC(=O)C(Nc2ccccc2)c2ccccc2)cc1 (stereo unspecified)	i	i	i	i	i	i
Cc1ccc(NC(=O)C(C)OC(=O)Cc2c[nH]c3ccccc23)cc1 (stereo unspecified)	-6.59	i	i	i	i	i
CCCC(=O)Nc1c2c(nc3ccccc13)N(c1ccccc1)CC2	i	-9.3	i	i	i	i
CCCOC(=O)c1cc(NC(=O)/C=C/c2ccccc2)ccc1O	i	nt	i	-9.4	i	i
CSc1cc(SC)ncn1	nt	i	nt	nt	nt	nt
O=C1CN(C(=O)CCCc2c[nH]c3ccccc23)c2ccccc2N1	-5.7	i	i	i	i	i
COc1ccccc1CC(=O)N1CCCc2cc(C)ccc21	-7.27	i	i	i	i	i
CC(=O)N1CCN(c2ccccc2NC(=O)COc2ccccc2C)CC1	i	i	i	i	i	i
O=C(NC(=S)Nc1ccccc1)c1cc(-c2ccccc2)nc2ccccc12	i	i	i	i	33	i
CC(C)=C(NC(=O)c1ccccc1)C(=O)Nc1cccc(C)c1	i	i	i	i	i	i
C=CCOC(=O)C1=C[C@H](c2csc3ccccc23)C[C@H](OCc2ccc(CO)cc2)O1	i	i	6	i	i	i
COc1ccc(-c2cc3nc(C)cc(N4CC(C)CC(C)C4)n3n2)cc1 (stereo unspecified)	i	i	6	i	i	i
CC[n+]1c(/C=C2\C=C(C)CC(C)C2)sc2ccccc21 (stereo unspecified)	i	i	6	i	i	i
CCCN(CC1CC1)C(=S)Nc1ccccc1F	i	i	i	i	i	11.1
CC(C)(C)CC(C)(C)SSc1n[nH]c(=S)s1	nt	i	nt	nt	nt	nt
CCCN=C1N/C(=C\c2ccco2)C(=O)N1c1ccccc1	i	i	i	i	i	i
COc1ccc(S(=O)(=O)N2CCNCC2)cc1	i	i	i	i	i	6.5
COC(=O)[C@]1(C)N[C@H](c2ccc(-c3cccc(Cl)c3)cc2)[C@@H]2C(=O)N(C)C(=O)[C@@H]21	nt	i	nt	nt	nt	nt
COc1ccc(-c2c[n+]3c4n2CCCCC4=C(c2ccc(Br)cc2)C3)cc1	i	i	11	i	i	i
COc1ccc2nc(NCc3ccccc3)[nH]c2c1	-5.26	i	i	i	i	i
O=C(O)c1cn(-c2ccc(F)cc2)c2cc(N3CCNCC3)c(F)cc2c1=O	nt	i	nt	nt	nt	nt
CC(C)COC(=O)/C(C#N)=C/c1c[nH]c2ccccc12	i	i	i	-7.3	i	i

From PubChem BioAssay
